Numbering of substitutions follows the chain as printed. Read-outs that look alike come from different tables or passages of the source. Each block holds one molecule with its values, some of them ahead of it.
Columns and labels:
[1] = tested on: Oc1ccc2ccc3cccc4ccc1c2c34; assay: purified protein, by the assay type; conditions: saturating PAPS (300 μM), (−) quercetin, pH 7.5, 25.0 °C
SULT2B1b S347D [2] = biological target: T1, SULT2B1b S347D (Homo sapiens, UniProt O00204, S347D); assay: Initial-rate 1-HP sulfonation; conditions: for Ki: read-out: Ki 7-DH
T1 sequence (O00204 1-365 S347D): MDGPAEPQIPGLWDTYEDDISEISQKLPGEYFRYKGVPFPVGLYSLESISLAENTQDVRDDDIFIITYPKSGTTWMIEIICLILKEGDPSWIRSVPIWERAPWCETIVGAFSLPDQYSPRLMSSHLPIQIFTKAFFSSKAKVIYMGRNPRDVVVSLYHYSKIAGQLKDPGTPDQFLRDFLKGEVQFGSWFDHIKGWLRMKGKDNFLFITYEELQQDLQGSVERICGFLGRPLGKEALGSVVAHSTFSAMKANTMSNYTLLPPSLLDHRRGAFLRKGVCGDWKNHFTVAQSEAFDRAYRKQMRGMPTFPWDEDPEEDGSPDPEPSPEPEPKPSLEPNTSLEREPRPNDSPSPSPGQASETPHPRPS

SULT2B1b = conditions: cited from earlier work
[3] = tested on: Oc1ccc2ccc3cccc4ccc1c2c34; assay: Initial-rate parameters, spin-labeled mutant 247; format: biochemical, human; conditions: other: spin label at 247; saturating PAPS (300 μM); 25.0 °C
[4] = tested on: Oc1ccc2ccc3cccc4ccc1c2c34; assay: Initial-rate parameters, non DTNB-reactive scaffold; format: biochemical, human; conditions: other: NR; saturating PAPS (300 μM); 25.0 °C
SULT2B1b S347D [5] = biological target: T1, SULT2B1b S347D; assay: Equilibrium binding via intrinsic fluorescence
Procedure, shortened: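 Intrinsic fluorescence titrations of purified His/GST/MBP-tag-cleaved enzyme, excitation 290 nm, in KPO4 (50 mM), pH 7.5, 25 ± 2 °C. […] Triplicate averaged data were fit to a single-site-per-monomer model.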

[6] = tested on: Oc1ccc2ccc3cccc4ccc1c2c34; assay: Initial-rate parameters, spin-labeled mutant 21; format: biochemical, human; conditions: other: spin label at 21; saturating PAPS (300 μM); 25.0 °C
SULT2B1b, S347D, W98A = biological target: T2, SULT2B1b, S347D, W98A (Homo sapiens, UniProt O00204, S347D/W98A); assay: Initial-rate parameters, direct-contact mutant W98A; conditions: read-out: Km PAPS; W98A; saturating 1-HP (100 μM); (−) quercetin
T2 sequence (O00204 1-365 W98A/S347D): T1 sequence (O00204 1-365 S347D) with W98A

SULT2B1b, S347D, W13A = biological target: T3, SULT2B1b, S347D, W13A (Homo sapiens, UniProt O00204, S347D/W13A); assay: Initial-rate parameters, direct-contact mutant W13A; conditions: read-out: Km PAPS; W13A; saturating 1-HP (100 μM); (−) quercetin
T3 sequence (O00204 1-365 W13A/S347D): T1 sequence (O00204 1-365 S347D) with W13A

SULT2B1b, S347D, Y257A = biological target: T4, SULT2B1b, S347D, Y257A (Homo sapiens, UniProt O00204, S347D/Y257A); assay: Initial-rate parameters, direct-contact mutant Y257A; conditions: read-out: Km PAPS; Y257A; saturating 1-HP (100 μM); (−) quercetin
T4 sequence (O00204 1-365 Y257A/S347D): T1 sequence (O00204 1-365 S347D) with Y257A

SULT2B1b S347D [7] = biological target: T1, SULT2B1b S347D; assay: Stopped-flow ligand-binding studies
[8] = tested on: Oc1ccc2ccc3cccc4ccc1c2c34; assay: Initial-rate parameters, spin-labeled mutant 171; format: biochemical, human; conditions: other: spin label at 171; saturating PAPS (300 μM); 25.0 °C

Molecule: SULT2B1b, S347D, Y257A (Homo sapiens; S347D/Y257A)
- Km ([1]; other: Y257A): 4.0 (0.3) μM

Molecule: CC(C)CCC[C@@H](C)[C@H]1CC[C@H]2C3=CC=C4C[C@@H](O)CC[C@]4(C)[C@H]3CC[C@]12C [7-DH, 7-dehydrocholesterol]
- α (fraction turnover at saturation), 7-DH (SULT2B1b S347D [2]; PAPS 30 μM, 1-HP 100 μM): 0.11 ± 0.02
- Ki (SULT2B1b S347D [2]): 0.11 µM
- Ki (SULT2B1b S347D [2]; PAPS 30 μM, 1-HP 100 μM, noncompetitive partial-inhibition model): 0.11 ± 0.007 µM
- SULT2B1b substrate (SULT2B1b): neither of which is a SULT2B1b substrate

Molecule: SULT2B1b S347D spin-labeled at residue 247 (Homo sapiens; C225S/C278S/C81S/S247C/S347D)
- Km [3]: 3.6 (0.3) μM
- kcat [3]: 3.5 s⁻¹

Molecule: SULT2B1b C81S, C225S, C278S, S347D (Homo sapiens; C225S/C278S/C81S/S347D)
- Km [4]: 3.5 (0.2) μM
- kcat [4]: 3.3 s⁻¹

- Kd (SULT2B1b S347D [5]): 0.38 µM
Molecule: Nc1ncnc2c1ncn2[C@@H]1O[C@H](COP(=O)(O)O)[C@@H](OP(=O)(O)O)[C@H]1O [PAP, 3′-phosphoadenosine 5′-phosphate]

Molecule: SULT2B1b, S347D, W98A (Homo sapiens; S347D/W98A)
- Km ([1]; other: W98A): 3.6 (0.2) μM

Molecule: SULT2B1b, S347D, W13A (Homo sapiens; S347D/W13A)
- Km ([1]; other: W13A): 4.2 (0.3) μM

- inhibition of SULT2B1b turnover (SULT2B1b S347D [2]; concentrations as high as 10 μM): does not inhibit
Molecule: CC(C)=CCC[C@@H](C)[C@H]1CC[C@H]2[C@@H]3CC=C4C[C@@H](O)CC[C@]4(C)[C@H]3CC[C@]12C [24-DH, 24-dehydrocholesterol]
- SULT2B1b substrate (SULT2B1b): neither of which is a SULT2B1b substrate

Molecule: SULT2B1b S347D spin-labeled at residue 21 (Homo sapiens; C225S/C278S/C81S/S21C/S347D)
- Km [6]: 4.2 (0.3) μM
- kcat [6]: 3.6 s⁻¹

Molecule: SULT2B1b S347D (Homo sapiens; S347D)
- Km ([1]; other: WT): 3.8 (0.3) μM
- kcat ([1]; other: WT): 3.4 s⁻¹

- Km (SULT2B1b, S347D, W98A): 0.31 µM
- Km (SULT2B1b, S347D, W13A): 0.36 µM
- Km (SULT2B1b, S347D, Y257A): 0.37 µM
- increase of PAPS affinity (SULT2B1b S347D [5]; at saturating quercetin): 12 fold
- koff (SULT2B1b S347D [7]; (−) Quc): 3.0 (0.2) s^−1
- kon (SULT2B1b S347D [7]; (−) Quc): 8.0 (0.3)^1 μM^−1s^−1
- rate constant for release of PAPS (SULT2B1b S347D [7]; absence of quercetin): 3.0 ± 0.2 s⁻¹
- decrease of koff PAPS (SULT2B1b S347D [7]; at saturating quercetin): 14 fold
- rate constant for PAPS release (SULT2B1b S347D [7]; at saturating quercetin): 0.22 ± 0.2 s⁻¹
- Kd (SULT2B1b S347D [7]; read-out: Kd PAPS (koff/kon), (−) Quc): 0.38 µM
Molecule: Nc1ncnc2c1ncn2[C@@H]1O[C@H](COP(=O)(O)OS(=O)(=O)O)[C@@H](OP(=O)(O)O)[C@H]1O [PAPS, 3′-phosphoadenosine 5′-phosphosulfate]

Molecule: SULT2B1b S347D spin-labeled at residue 171 (Homo sapiens; C225S/C278S/C81S/S347D/T171C)
- Km [8]: 4.1 (0.2) μM
- kcat [8]: 3 s⁻¹
